# According to ChEMBL document CHEMBL2390839, “Di-alkylated paromomycin derivatives: targeting the membranes of gram positive pathogens that cause skin infections” (Bioorg Med Chem, 2013):
# The source made the active and inactive calls. No cut-off for these calls is given here. Non-standard residues stand in square brackets, D forms with d. Residues, ends and D or L forms follow the SMILES beside them. *: point of attachment. NHCH2CH2OH = OCCN*; For = O=C*
# Columns and labels:
# [1] = Antibacterial activity against biofilm-positive Staphylococcus epidermidis RP62A ATCC 35984 assessed as growth inhibition after 24 hrs by MTT assay; format: functional; conditions: ATCC 35984, 24 h
# In short: (§1)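 Starter cultures were grown 24 h at 37 °C, 5% CO2, aerobic, then diluted in fresh medium to OD600 0.004. Twofold serial dilutions started at 64 µg/mL. After 24 h of incubation, MTT (1 mg/mL solution) was added and plates were incubated 2 h more at 37 °C. MIC was taken as the lowest concentration with no growth. Two independent experiments were run, each in triplicate.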
# [2] = tested on: Streptococcus pyogenes; assay: Antibacterial activity against Streptococcus pyogenes serotype M24 assessed as growth inhibition after 24 hrs by MTT assay; format: functional; conditions: serotype M24, 24 h; in short: as §1
# [3] = Hemolytic activity in rat RBC assessed as hemoglobin release at 256 ug/mL after 1 hr by microplate reader analysis relative to control; format: ADME, cell-based, Erythrocyte; conditions: red blood cells (RBC), read-out: Activity
# In short: (§2)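 Rat RBCs (2% w/w) were exposed to compound for 1 h at 37 °C, 5% CO2, using twofold dilutions from 256 µg/mL. PBS served as the negative control and 1% w/v Triton X-100 as the 100% lysis control. After centrifugation (2000 rpm, 10 min), supernatant absorbance was read at 550 nm and expressed as % hemoglobin release relative to Triton. Assays were run in triplicate, averaged over blood from at least two rats.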
# [4] = tested on: Staphylococcus aureus; assay: Antibacterial activity against Staphylococcus aureus NCTC 6571 assessed as growth inhibition after 24 hrs by MTT assay; format: functional; conditions: NCTC 6571, 24 h
# In short: (§3)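 Starter cultures grown 24 h at 37 °C, 5% CO2, aerobic, then diluted in fresh medium to OD600 0.004. Twofold serial dilutions from 64 µg/mL, 24 h incubation. MTT (1 mg/mL solution) added, then 2 h at 37 °C. MIC = lowest concentration with no visible growth. Two independent experiments, each in triplicate.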
# [5] = tested on: Streptococcus pyogenes; assay: Antibacterial activity against glossy colony producing Streptococcus pyogenes assessed as growth inhibition after 24 hrs by MTT assay; format: functional; in short: as §1
# [6] = Hemolytic activity in rat RBC assessed as hemoglobin release at 128 ug/mL after 1 hr by microplate reader analysis; format: ADME, cell-based; conditions: erythrocyte; in short: as §2
# [7] = tested on: Streptococcus pyogenes; assay: Antibacterial activity against Streptococcus pyogenes JRS75 assessed as growth inhibition after 24 hrs by MTT assay; format: functional; conditions: JRS75, 24 h; in short: as §1
# [8] = tested on: Streptococcus pyogenes; assay: Antibacterial activity against Streptococcus pyogenes serotype M1T1 assessed as growth inhibition after 24 hrs by MTT assay; format: functional; conditions: serotype M1T1, 24 h; in short: as §1
# [9] = Antibacterial activity against Streptococcus pyogenes serotype M3 assessed as growth inhibition after 24 hrs by MTT assay; format: functional; in short: as §1
# [10] = Antibacterial activity against Streptococcus pyogenes serotype M2 assessed as growth inhibition after 24 hrs by MTT assay; format: functional; in short: as §1
# [11] = tested on: Streptococcus pyogenes; assay: Antibacterial activity against Streptococcus pyogenes serotype T5 assessed as growth inhibition after 24 hrs by MTT assay; format: functional; conditions: serotype T5, 24 h; in short: as §1
# [12] = Antibacterial activity against Streptococcus pyogenes serotype M5 assessed as growth inhibition after 24 hrs by MTT assay; format: functional; in short: as §1
# [13] = tested on: Staphylococcus aureus; assay: Antibacterial activity against methicillin-resistant Staphylococcus aureus assessed as growth inhibition after 24 hrs by MTT assay; format: functional; in short: as §3
# [14] = tested on: Staphylococcus epidermidis; assay: Antibacterial activity against biofilm-negative Staphylococcus epidermidis ATCC 12228 assessed as growth inhibition after 24 hrs by MTT assay; format: functional; conditions: ATCC 12228, 24 h; in short: as §1
# [15] = tested on: Staphylococcus aureus; assay: Antibacterial activity against Staphylococcus aureus Cowan ATCC 12598 assessed as growth inhibition after 24 hrs by MTT assay; format: functional; conditions: Cowan ATCC 12598, 24 h; in short: as §3
# [16] = Hemolytic activity in rat RBC assessed as hemoglobin release at 16 ug/mL after 1 hr by microplate reader analysis relative to control; format: ADME, cell-based, Erythrocyte; conditions: red blood cells (RBC), read-out: Activity; in short: as §2
# [17] = tested on: Streptococcus pyogenes; assay: Antibacterial activity against Streptococcus pyogenes MGAS9429 assessed as growth inhibition after 24 hrs by MTT assay; format: functional; conditions: MGAS9429, 24 h; in short: as §1
# [18] = tested on: Staphylococcus epidermidis; assay: Antibacterial activity against Staphylococcus epidermidis ATCC 12228 assessed as cell surface wrinkling at 1 ug/mL after 1 hr by scanning electron microscopic analysis; format: functional, organism-based
# In short: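 S. epidermidis ATCC12228 grown 4 h at 37 °C, aerobic, to OD600 0.2. Cells washed in PBS pH 7.4 and resuspended to OD600 1.0. Treated with 1 µg/mL for 1 h at 37 °C, then diluted twofold. Washed, fixed overnight at 4 °C in 2.5% glutaraldehyde/PBS, dehydrated through graded ethanol, vacuum-dried, Pd-Au coated and imaged by SEM. Compared against untreated cells.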
# [19] = Hemolytic activity in rat RBC assessed as hemoglobin release at 2 ug/mL after 1 hr by microplate reader analysis relative to control; format: ADME, cell-based, Erythrocyte; conditions: red blood cells (RBC), read-out: Activity
# In short: (§4)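 Rat RBCs (2% w/w) incubated 1 h at 37 °C, 5% CO2 with twofold dilutions starting at 256 µg/mL. PBS served as negative control and 1% w/v Triton X100 as the 100% lysis control. After centrifugation (2000 rpm, 10 min), supernatant absorbance read at 550 nm. Hemoglobin release expressed as % of Triton. Triplicates, with blood from at least two rats.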
# [20] = Hemolytic activity in rat RBC assessed as hemoglobin release at 64 ug/mL after 1 hr by microplate reader analysis; format: ADME, cell-based; conditions: erythrocyte; in short: as §4
# [21] = Hemolytic activity in rat RBC assessed as hemoglobin release at 32 ug/mL after 1 hr by microplate reader analysis relative to control; format: ADME, cell-based, Erythrocyte; conditions: red blood cells (RBC), read-out: Activity; in short: as §2
# [22] = Ratio of gramicidin D activity to compound activity for hemolysis of rat RBC up to 256 ug/mL after 1 hrs; format: ADME, cell-based; conditions: erythrocyte
# [23] = tested on: Staphylococcus aureus; assay: Ratio of gramicidin D MIC to compound MIC for Staphylococcus aureus NCTC 6571; format: functional
# [24] = tested on: Staphylococcus aureus; assay: Ratio of gramicidin D MIC to compound MIC for Staphylococcus aureus Cowan ATCC 12598; format: functional
# [25] = tested on: Streptococcus pyogenes; assay: Ratio of gramicidin D MIC to compound MIC for glossy colony producing Streptococcus pyogenes; format: functional
# [26] = tested on: Staphylococcus epidermidis; assay: Ratio of gramicidin D MIC to compound MIC for biofilm-negative Staphylococcus epidermidis ATCC 12228; format: functional
# [27] = tested on: Streptococcus pyogenes; assay: Ratio of gramicidin D MIC to compound MIC for Streptococcus pyogenes MGAS9429; format: functional
Compound,MIC [1] [µg/mL],MIC [2] [µg/mL],"hemolysis at 1 h, 256 ug/mL [3] [%]",MIC [4] [µg/mL],MIC [5] [µg/mL],Activity [6],MIC [7] [µg/mL],MIC [8] [µg/mL],MIC [9] [µg/mL],MIC [10] [µg/mL],MIC [11] [µg/mL],MIC [12] [µg/mL],MIC [13] [µg/mL],MIC [14] [µg/mL],MIC [15] [µg/mL],"hemolysis at 1 h, 16 ug/mL [16] [%]",MIC [17] [µg/mL],Activity [18],Activity [20],"hemolysis at 1 h, 32 ug/mL [21] [%]",other results
CCCCCCSC[C@H]1O[C@H](O[C@H]2[C@H](O[C@@H]3O[C@H](CSCCCCCC)[C@@H](O[C@H]4O[C@@H](CN)[C@@H](O)[C@H](O)[C@H]4N)[C@H]3O)[C@@H](O)[C@H](N)C[C@@H]2N)[C@H](N)[C@@H](O)[C@@H]1O,16,8,3.4,32,8,Toxic,8,16,4,8,4,8,> 64,8,64,0,8,–,–,–,–
NC[C@@H]1O[C@H](O[C@H]2[C@@H](O)[C@H](O[C@@H]3[C@@H](O)[C@H](N)C[C@H](N)[C@H]3O[C@H]3O[C@H](CO)[C@@H](O)[C@H](O)[C@H]3N)O[C@@H]2CO)[C@H](N)[C@@H](O)[C@@H]1O [PAROMOMYCIN],> 64,64,–,> 64,64,–,64,64,32,64,16,32,> 64,2,16,–,> 64,Active,–,–,–
CC(C)C[C@@H](NC(=O)[C@H](C)NC(=O)CNC(=O)[C@@H](NC=O)C(C)C)C(=O)N[C@@H](C)C(=O)N[C@@H](C(=O)N[C@H](C(=O)N[C@@H](C(=O)N[C@@H](Cc1c[nH]c2ccccc12)C(=O)N[C@H](CC(C)C)C(=O)N[C@@H](Cc1c[nH]c2ccccc12)C(=O)N[C@H](CC(C)C)C(=O)N[C@@H](Cc1c[nH]c2ccccc12)C(=O)N[C@H](CC(C)C)C(=O)N[C@@H](Cc1c[nH]c2ccccc12)C(=O)NCCO)C(C)C)C(C)C)C(C)C [GRAMICIDIN D] (For-VGA[dL]A[dV]V[dV]W[dL]W[dL]W[dL]W-NHCH2CH2OH),2,< 0.5,< 60,32,16,–,< 0.5,< 0.5,< 0.5,< 0.5,2,< 0.5,64,8,> 64,–,> 64,–,Toxic,–,"hemolysis at 1 h, 2 ug/mL [19]: 2.4%"
CCCCCCCCCCCCCCCCSC[C@H]1O[C@H](O[C@H]2[C@H](O[C@@H]3O[C@H](CO)[C@@H](O[C@H]4O[C@@H](CN)[C@@H](O)[C@H](O)[C@H]4N)[C@H]3O)[C@@H](O)[C@H](N)C[C@@H]2N)[C@H](N)[C@@H](O)[C@@H]1O,64,32,–,64,32,–,8,> 64,32,16,8,64,64,32,64,33.8,32,–,–,100,–
CCCCCCCSC[C@H]1O[C@H](O[C@H]2[C@H](O[C@@H]3O[C@H](CSCCCCCCC)[C@@H](O[C@H]4O[C@@H](CN)[C@@H](O)[C@H](O)[C@H]4N)[C@H]3O)[C@@H](O)[C@H](N)C[C@@H]2N)[C@H](N)[C@@H](O)[C@@H]1O,4,4,30.4,8,4,Toxic,4,4,2,2,4,4,16,4,16,0,4,–,Toxic,3.6,Ratio [22]: 2
CCCCCCCCSC[C@H]1O[C@H](O[C@H]2[C@H](O[C@@H]3O[C@H](CSCCCCCCCC)[C@@H](O[C@H]4O[C@@H](CN)[C@@H](O)[C@H](O)[C@H]4N)[C@H]3O)[C@@H](O)[C@H](N)C[C@@H]2N)[C@H](N)[C@@H](O)[C@@H]1O,2,2,62.5,4,2,Toxic,2,2,2,2,2,2,8,2,4,0.8,4,Active,–,–,Ratio [23]: 16; Ratio [24]: > 16; Ratio [25]: 8; Ratio [26]: 4; Ratio [27]: > 16
